High-throughput results: PubChem BioAssay, several laboratories
Most compounds without a hit are left out; they make up all but 3.3% or so of the library.
PfM18AAP inh – PfM18AAP inhibitors, malaria aminopeptidase, primary screen, biochemical, QFRET, recombinant enzyme | H-Glu-NHMec fluorogenic cleavage | inhibition, % at 7.35 µM | 1.2% of 290,000 active;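 active means inhibition above the campaign mean inhibition over all tested compounds plus 3 SD, cut at about 28% in these data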;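 further: 0% = plate median of test compound wells and 100% = 2 mM ZnCl2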
NRP1-CendR mod – modulators of CendR peptide binding to NRP-1, primary screen, biochemical, fluorescence polarization, uHTS; Neuropilin-1 (Homo sapiens), O14786; FAM-RPARPAR peptide binding to NRP-1; inhibition, % at 25 µM; 0.85% of 360,000 active; AID 602438, 2012;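 active means inhibition or corrected inhibition above about 18%, plus a signal ratio from 0.5 to 1.5, limit read from the data, passing the limit was not always enough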
Target sequence (O14786 whole entry, looked up): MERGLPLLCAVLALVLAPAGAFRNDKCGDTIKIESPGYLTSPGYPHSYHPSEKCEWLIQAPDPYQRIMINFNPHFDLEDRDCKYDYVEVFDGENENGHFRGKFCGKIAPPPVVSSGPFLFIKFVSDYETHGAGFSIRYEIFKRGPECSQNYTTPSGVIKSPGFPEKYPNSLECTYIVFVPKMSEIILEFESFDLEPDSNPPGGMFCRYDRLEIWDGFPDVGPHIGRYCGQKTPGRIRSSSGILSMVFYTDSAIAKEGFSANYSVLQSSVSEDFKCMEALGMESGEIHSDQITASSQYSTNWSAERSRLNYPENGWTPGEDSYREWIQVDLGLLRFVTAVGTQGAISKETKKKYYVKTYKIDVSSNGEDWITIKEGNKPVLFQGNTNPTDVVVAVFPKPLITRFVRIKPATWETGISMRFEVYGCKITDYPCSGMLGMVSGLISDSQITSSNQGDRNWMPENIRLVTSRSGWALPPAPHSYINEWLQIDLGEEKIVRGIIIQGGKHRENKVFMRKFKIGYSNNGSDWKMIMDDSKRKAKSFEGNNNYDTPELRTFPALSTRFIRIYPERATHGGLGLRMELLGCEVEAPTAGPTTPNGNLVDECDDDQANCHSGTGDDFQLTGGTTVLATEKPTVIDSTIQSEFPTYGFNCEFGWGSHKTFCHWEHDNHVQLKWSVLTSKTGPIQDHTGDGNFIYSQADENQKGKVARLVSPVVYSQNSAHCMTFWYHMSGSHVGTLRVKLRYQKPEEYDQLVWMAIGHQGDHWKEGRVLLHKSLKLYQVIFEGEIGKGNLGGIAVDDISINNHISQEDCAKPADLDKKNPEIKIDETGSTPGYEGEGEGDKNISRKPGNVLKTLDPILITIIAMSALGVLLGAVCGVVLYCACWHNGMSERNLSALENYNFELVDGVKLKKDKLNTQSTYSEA
Lipid droplet – inhibitors of hepatocyte lipid droplet formation, primary screen, imaging, high-throughput imaging, BODIPY stain; AML12 mouse hepatocytes, oleate lipid droplets; inhibition, % at 6.5 µM; 0.4% of 240,000 active; AID 1656, 2009;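 active means lipid droplet intensity inhibited by at least 50%, with more than 500 cells counted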
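Material – mouse AML12 hepatocyte cell line, fixed after treatment · Compound dosing – one dose, 6.5 µM compound · Times – compound with oleate, overnight · Measured by – Image-based BODIPY and DAPI two-channel analysis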
m5-HT2A agonist – mouse Htr2a agonists via beta-arrestin recruitment, primary screen, cell-based, luminescence; 5-hydroxytryptamine receptor 2A (Mus musculus), P35363; 0.66% of 360,000 active; AID 624169, 2012; CHO-K1 mHTR2A beta-arrestin complementation; percent of 30 µM serotonin response; activation, % at 7.6 µM;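 active means activation above a run cutoff, the mean activation of all tested compounds plus 3 SD, cut at about 14% in these data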;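 further: 0% = plate median of compound wells and 100% = 30 µM serotonin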
Arrestin-AP2 inh – inhibitors of beta-arrestin/AP2 binding, primary screen, biochemical, GPCR trafficking, flow cytometry; FITC-arrestin peptide / GST-AP2 beads; AP2 beta2 appendage carries R879A mutation; 0.31% of 340,000 active; inhibition, % at 10 µM; AID 504490, 2011;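 active means inhibition above a set limit, near 3 SD of compounds lacking own fluorescence, cut at about 54% in these data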;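 further: plate controls were DMSO wells for no effect and 5 µM unlabelled arrestin peptide for full effect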
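Measured by: flow cytometry, FL1 (488/535 nm); Material: AP2 appendage R879A on GSH beads; Evaluation: percent response; Timing: pre-incubation 12 min, peptide binding 1 h, room temperature; Also added: 50 nM FITC-arrestin peptide; Medium: PBS with 0.05% Tween 20 and 0.1% BSA.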
HGIII-sPLA2 inh – human group III sPLA2 inhibitors, primary screen, biochemical, QFRET, BODIPY PC-A2 liposome substrate | QFRET BODIPY PC-A2 liposome hydrolysis, fluorescence | inhibition, % at 12.2 µM | 0.56% of 370,000 active;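 active means inhibition above mean plus 3 SD of compounds lying within the high and low control bounds, cut at about 19% in these data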;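 further: 0% = median of test compound wells and 100% = no enzyme DMSO wells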
MOR ag counter – OPRM1 agonists via beta-arrestin recruitment, confirmation, counter-screen for mouse HTR2A agonist project, cell-based, luminescence, single concentration. shares compounds with m5-HT2A agonist. U2OS OPRM1 beta-arrestin PathHunter; DMSO 0%, DAMGO 9.3 µM 100%. activation, % at 9.3 µM. 5.3% of 2,300 active. AID 624380, 2012;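 active means mean activation above the mean of DMSO-only wells plus 3 SD, cut at about 0.5% in these data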
HTR2A ag conf – mouse HTR2A agonists, beta-arrestin recruitment, confirmation, cell-based, luminescence, CHO-K1 PathHunter, triplicate; DMSO 0%, 30 µM serotonin 100%; shares compounds with m5-HT2A agonist; 19% of 2,300 active; activation, % at 7.6 µM; AID 624381, 2012;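 active means mean activation across triplicates above the hit threshold derived in the original primary screen, cut at about 15% in these data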
Active calls of the source: *; . = no result given.

SMILES | PfM18AAP inh | NRP1-CendR mod | Lipid droplet | m5-HT2A agonist | Arrestin-AP2 inh | HGIII-sPLA2 inh | MOR ag counter | HTR2A ag conf
COC(=O)C1(C)COP(=O)(Nc2ccc(OC)cc2)OC1 (configuration not stated) | . | 4 | . | -2 | . | 12 | . | .
O=C(Nc1ccccc1O)c1c(O)c2c([nH]c1=O)CCCC2 | 4 | -5 | 2 | 15* | 40 | -2 | 0.8* | 5
O=C(CN1CCc2ccccc21)NN1CC(=O)N(c2ccccc2)CC1=O | -5 | 7 | -3 | 19* | 5 | -18 | -1 | -4
COc1ccc2ccccc2c1CN1CCN(C(=O)c2ccco2)CC1 | -6 | -5 | . | 17* | -4 | -3 | 0 | 130*
COC(=O)[C@]12C[C@H](CC(=O)N3CCN(C(=O)C4CC4)CC3)C(=O)N(Cc3cccc4ccccc34)C1=C[C@H](COCc1ccccc1)O[C@@H]2C | . | . | . | . | . | -2 | . | .
N#CCN1CCCC(C(N)=O)C1 (configuration not stated) | -4 | -4 | 4 | 19* | 8 | 6 | 0 | -4
CC(CN1CCCCC1)OC(=O)c1ccccc1F (configuration not stated) | 2 | 5 | . | 8 | 0 | 3 | . | .
CCc1nc2c(OCc3ccc(F)c(F)c3)cccn2c1N(C)C(=O)c1cccs1 | . | -1 | . | 2 | . | 0 | . | .
COc1cccc(N2CCN(c3ncnc4c3[nH]c3ccccc34)CC2C)c1 (configuration not stated) | 7 | . | 0 | . | . | -25 | . | .
CC(C)(C)OC(=O)N1CCC(NC(=O)c2nc[nH]c2C(=O)NCC(=O)OCc2ccccc2)CC1 | -2 | 2 | 9 | 21* | 2 | -21 | 0 | -1
O=C(c1cccnc1)N1CCN(S(=O)(=O)c2ccc(Cl)cc2)CC1 | -4 | -4 | -8 | 15* | 30 | 4 | -1 | -3
COC(=O)c1ccc2c(=O)n(CCN3CCOCC3)c(SCC(=O)NCc3ccccc3)nc2c1 | 0 | -10 | -2 | 16* | 2 | 3 | -1 | -5
COc1cc(NC(=O)c2ccc3c(SCC(=O)O)c4c(nc3c2)CCCC4)cc(OC)c1OC | 5 | 3 | 1 | 15* | 33 | 2 | -1 | -3
COC(=O)CCC(=O)NNC(=O)c1ccc([N+](=O)[O-])cc1 | 1 | 1 | 5 | 14* | -9 | 0 | 0 | 6
C=CCn1c(=N)n(CC(O)c2ccco2)c2ccccc21 (configuration not stated) | -6 | 4 | . | 15* | 20 | 7 | 0 | -2
Cc1ccc2nc(Cc3ccc(N)cc3)[nH]c2c1 | -1 | 8 | . | -2 | 23 | 4 | . | .
CCC(c1nnnn1-c1ccc(OC)cc1)N1CCN(C/C=C/c2ccccc2)CC1 (configuration not stated) | . | 4 | . | 15* | . | -3 | -1 | 24*
CCN(C(=O)CSc1n[nH]c(N)n1)C1CCCCC1 | . | -7 | . | 17* | 13 | 4 | -1 | -5
CCOc1ccc(-n2c(COc3ccc(Cl)cc3)nnc2SCC(=O)Nc2ccc(OCc3ccccc3)cc2)cc1 | . | . | . | . | . | -6 | . | .
